Measured values published in ChEMBL document CHEMBL2176944, “2-(3-Oxo-1,3-diphenylpropyl)malonic acids as potent allosteric ligands of the PIF pocket of phosphoinositide-dependent kinase-1: development and prodrug concept” (J Med Chem, 2012).
Calls of active or inactive are those of the source. The rule behind the calls is not given here.

Key:
[1] = target: T1, 3-phosphoinositide-dependent protein kinase 1 (Homo sapiens) (UniProt O15530); assay: Activation of PDK1 using KTFCGTPEYLAPEVRR as substrate and [gamma32P]-ATP/Mg2+ by phosphor imaging analysis relative to control
T1 sequence (whole entry): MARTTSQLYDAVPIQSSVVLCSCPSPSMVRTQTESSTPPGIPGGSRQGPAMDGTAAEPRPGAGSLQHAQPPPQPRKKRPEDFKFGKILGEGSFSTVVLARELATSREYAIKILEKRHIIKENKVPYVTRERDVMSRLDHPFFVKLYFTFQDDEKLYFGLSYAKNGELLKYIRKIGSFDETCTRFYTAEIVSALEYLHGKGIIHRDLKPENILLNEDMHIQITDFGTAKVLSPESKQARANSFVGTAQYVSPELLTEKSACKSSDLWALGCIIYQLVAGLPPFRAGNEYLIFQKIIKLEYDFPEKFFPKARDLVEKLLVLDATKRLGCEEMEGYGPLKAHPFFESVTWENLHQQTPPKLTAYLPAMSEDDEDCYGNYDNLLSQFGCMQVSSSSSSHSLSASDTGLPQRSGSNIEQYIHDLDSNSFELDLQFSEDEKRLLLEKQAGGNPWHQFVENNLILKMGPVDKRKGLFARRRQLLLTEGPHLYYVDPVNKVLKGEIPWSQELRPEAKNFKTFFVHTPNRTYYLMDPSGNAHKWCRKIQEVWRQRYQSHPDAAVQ
In short: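 Radioactive kinase assay with 0.25 μM PDK1 and [γ32P]ATP. Phosphorylated peptide was captured on P81 phosphocellulose paper and detected by phosphorimaging. Activation is expressed relative to DMSO control (=100%). AC50 is the concentration giving half-maximal activation. Values are the mean of at least two independent experiments.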

[2] = Activation of PKA at 50 uM relative to control
[3] = target: T2, Protein kinase C zeta type (Homo sapiens) (UniProt Q05513); assay: Activation of PKCzeta at 50 uM relative to control
T2 sequence (whole entry): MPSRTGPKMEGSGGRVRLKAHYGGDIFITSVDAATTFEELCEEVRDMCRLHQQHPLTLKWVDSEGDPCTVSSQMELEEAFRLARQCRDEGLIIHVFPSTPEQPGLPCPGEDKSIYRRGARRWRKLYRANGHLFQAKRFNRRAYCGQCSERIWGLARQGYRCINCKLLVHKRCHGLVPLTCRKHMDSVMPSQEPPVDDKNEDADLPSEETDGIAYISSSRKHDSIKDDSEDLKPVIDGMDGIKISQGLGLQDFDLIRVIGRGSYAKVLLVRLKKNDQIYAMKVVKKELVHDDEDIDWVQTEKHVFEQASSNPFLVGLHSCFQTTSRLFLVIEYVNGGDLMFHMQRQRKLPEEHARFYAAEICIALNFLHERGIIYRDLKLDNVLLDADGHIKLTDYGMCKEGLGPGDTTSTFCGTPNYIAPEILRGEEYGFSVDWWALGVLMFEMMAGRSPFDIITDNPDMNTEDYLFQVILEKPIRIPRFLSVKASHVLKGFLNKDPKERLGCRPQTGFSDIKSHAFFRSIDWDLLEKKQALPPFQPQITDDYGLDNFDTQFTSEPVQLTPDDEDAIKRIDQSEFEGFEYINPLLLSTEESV

[4] = target: Serine/threonine-protein kinase N2 (Homo sapiens) (UniProt Q16513); assay: Activation of PRK2 at 50 uM relative to control
Serine/threonine-protein kinase N2 (Homo sapiens), sequence (Q16513 whole entry, looked up): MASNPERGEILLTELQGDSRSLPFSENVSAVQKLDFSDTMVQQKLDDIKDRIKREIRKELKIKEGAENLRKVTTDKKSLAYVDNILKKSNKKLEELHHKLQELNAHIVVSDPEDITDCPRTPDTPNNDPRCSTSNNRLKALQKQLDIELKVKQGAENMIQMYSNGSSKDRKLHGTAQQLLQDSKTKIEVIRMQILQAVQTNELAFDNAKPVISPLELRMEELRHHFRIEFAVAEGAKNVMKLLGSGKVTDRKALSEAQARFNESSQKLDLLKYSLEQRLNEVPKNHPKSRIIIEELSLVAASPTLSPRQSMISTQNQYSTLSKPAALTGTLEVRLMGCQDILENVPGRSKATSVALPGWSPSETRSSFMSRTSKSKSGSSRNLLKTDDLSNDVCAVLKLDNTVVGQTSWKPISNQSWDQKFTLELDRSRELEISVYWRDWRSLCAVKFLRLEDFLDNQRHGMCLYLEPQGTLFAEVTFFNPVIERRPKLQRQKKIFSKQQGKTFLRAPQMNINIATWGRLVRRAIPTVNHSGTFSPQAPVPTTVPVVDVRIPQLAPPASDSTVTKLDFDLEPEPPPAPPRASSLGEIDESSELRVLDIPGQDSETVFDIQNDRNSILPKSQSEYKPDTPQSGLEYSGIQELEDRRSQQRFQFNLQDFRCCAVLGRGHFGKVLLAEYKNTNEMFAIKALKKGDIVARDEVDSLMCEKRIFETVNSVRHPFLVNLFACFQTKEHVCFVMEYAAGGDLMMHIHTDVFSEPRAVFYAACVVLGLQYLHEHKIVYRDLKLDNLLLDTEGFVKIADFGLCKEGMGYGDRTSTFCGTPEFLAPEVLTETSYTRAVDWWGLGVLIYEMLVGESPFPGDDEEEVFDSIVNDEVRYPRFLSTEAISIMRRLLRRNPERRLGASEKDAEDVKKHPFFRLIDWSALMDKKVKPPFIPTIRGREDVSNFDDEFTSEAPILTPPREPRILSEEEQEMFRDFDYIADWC

[5] = target: RAC-alpha serine/threonine-protein kinase (Homo sapiens) (UniProt P31749); assay: Activation of PKBalpha at 2 uM relative to control
RAC-alpha serine/threonine-protein kinase (Homo sapiens), sequence (P31749 whole entry): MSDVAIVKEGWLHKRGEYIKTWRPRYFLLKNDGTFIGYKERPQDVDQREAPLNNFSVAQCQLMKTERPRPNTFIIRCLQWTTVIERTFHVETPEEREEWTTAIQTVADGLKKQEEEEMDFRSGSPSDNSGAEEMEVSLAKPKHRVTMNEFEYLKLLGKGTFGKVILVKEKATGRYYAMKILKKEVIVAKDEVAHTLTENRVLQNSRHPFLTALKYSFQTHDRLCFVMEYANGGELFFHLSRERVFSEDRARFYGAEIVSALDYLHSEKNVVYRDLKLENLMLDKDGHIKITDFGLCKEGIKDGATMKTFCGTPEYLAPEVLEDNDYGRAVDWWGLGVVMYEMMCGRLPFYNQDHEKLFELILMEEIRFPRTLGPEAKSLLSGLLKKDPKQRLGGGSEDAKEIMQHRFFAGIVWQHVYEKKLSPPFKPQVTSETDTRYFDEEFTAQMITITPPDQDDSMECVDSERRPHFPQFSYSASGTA

[6] = target: T3, Serine/threonine-protein kinase Sgk1 (Homo sapiens) (UniProt O00141); assay: Activation of SGK at 2 uM relative to control
T3 sequence (whole entry): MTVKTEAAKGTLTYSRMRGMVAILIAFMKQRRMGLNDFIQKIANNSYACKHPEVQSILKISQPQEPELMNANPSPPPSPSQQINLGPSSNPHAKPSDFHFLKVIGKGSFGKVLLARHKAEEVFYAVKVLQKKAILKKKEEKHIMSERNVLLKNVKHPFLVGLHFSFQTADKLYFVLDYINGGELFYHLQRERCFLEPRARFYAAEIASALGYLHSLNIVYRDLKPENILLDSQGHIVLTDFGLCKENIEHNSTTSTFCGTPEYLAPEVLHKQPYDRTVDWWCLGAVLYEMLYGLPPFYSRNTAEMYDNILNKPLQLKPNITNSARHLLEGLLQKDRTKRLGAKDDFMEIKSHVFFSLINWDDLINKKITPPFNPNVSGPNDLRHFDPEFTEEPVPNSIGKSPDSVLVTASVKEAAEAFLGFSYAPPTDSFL

[7] = target: Serine/threonine-protein kinase N2 (Homo sapiens) (UniProt Q16513); assay: Activation of PRK2 at 2 uM relative to control
[8] = target: Ribosomal protein S6 kinase beta-1 (Homo sapiens) (UniProt P23443); assay: Activation of S6K1 at 50 uM relative to control
Ribosomal protein S6 kinase beta-1 (Homo sapiens), sequence (P23443 whole entry, looked up): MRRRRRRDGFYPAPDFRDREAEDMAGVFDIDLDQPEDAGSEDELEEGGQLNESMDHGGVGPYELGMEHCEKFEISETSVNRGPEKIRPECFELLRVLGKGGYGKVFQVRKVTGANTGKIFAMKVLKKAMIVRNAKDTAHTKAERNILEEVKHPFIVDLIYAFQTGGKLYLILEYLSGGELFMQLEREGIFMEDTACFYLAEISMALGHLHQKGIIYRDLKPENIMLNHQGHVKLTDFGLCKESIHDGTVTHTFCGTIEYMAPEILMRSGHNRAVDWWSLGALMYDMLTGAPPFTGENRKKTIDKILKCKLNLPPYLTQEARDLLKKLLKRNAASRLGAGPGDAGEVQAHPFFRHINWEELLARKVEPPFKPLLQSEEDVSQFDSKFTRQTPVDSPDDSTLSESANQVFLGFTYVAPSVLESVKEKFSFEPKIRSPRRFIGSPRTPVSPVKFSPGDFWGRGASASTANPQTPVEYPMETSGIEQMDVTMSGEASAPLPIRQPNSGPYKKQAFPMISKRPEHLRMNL

[9] = target: Ribosomal protein S6 kinase beta-1 (Homo sapiens) (UniProt P23443); assay: Activation of S6K1 at 2 uM relative to control
[10] = Activation of PKA at 2 uM relative to control
[11] = target: RAC-alpha serine/threonine-protein kinase (Homo sapiens) (UniProt P31749); assay: Activation of PKBalpha at 50 uM relative to control
[12] = target: T3, Serine/threonine-protein kinase Sgk1 (Homo sapiens); assay: Activation of SGK at 50 uM relative to control
[13] = target: T2, Protein kinase C zeta type (Homo sapiens); assay: Activation of PKCzeta at 2 uM relative to control
[14] = target: T4, 3-phosphoinositide-dependent protein kinase 1 (Homo sapiens, UniProt O15530); assay: Increase in thermal stability of PDK1 by differential scanning fluorimetry
T4 sequence (O15530 whole entry): T1 sequence (whole entry)
In short: (§1)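 PDK1 (1 μM) in 10 mM HEPES pH 7.5, 150 mM NaCl, 1 mM DTT and 1/1000 SYPRO Orange, with ligand at 1% final DMSO, was heated from 25–70 °C in 0.3 °C steps. Tm came from a Boltzmann fit, and ΔTm is relative to DMSO control, each point from duplicates. EC50 was fitted from ΔTm versus concentration, along with the concentration giving a 1.5 °C shift.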

[15] = target: T1, 3-phosphoinositide-dependent protein kinase 1 (Homo sapiens); assay: Increase in thermal stability of PDK1 by differential scanning fluorimetry relative to control; in short: as §1
[16] = target: T1, 3-phosphoinositide-dependent protein kinase 1 (Homo sapiens); assay: Increase in thermal stability of PDK1 assessed as concentration required to increase 1.5 degC thermal stability by differential scanning fluorimetry; in short: as §1
[17] = Activation of RSK at 50 uM relative to control
[18] = Activation of RSK at 2 uM relative to control
[19] = Activation of MSK at 50 uM relative to control
L6 = assay: Cellular uptake in rat L6 cells at 20 uM up to 100 mins by mass spectroscopy analysis; assay type: ADME, cell-based; conditions: l6, 100 min
[20] = Activation of MSK at 2 uM relative to control
[21] = target: T4, 3-phosphoinositide-dependent protein kinase 1; assay: Binding affinity to PDK1

Compound: O=C(O)CC(CC(=O)c1ccc(Cl)cc1)c1ccc(Cl)cc1 (racemic)
- max activation [1]: inactive

Compound: CCc1ccc(C(=O)CC(CC(=O)O)c2ccccc2)cc1 (racemic)
- max activation [1]: 2

Compound: O=C(CC(c1ccc(Cl)cc1)C(C(=O)O)C(=O)O)c1ccc(O)cc1 (racemic)
- max activation [1]: inactive

Compound: O=C(O)CC(CC(=O)c1ccc2c(ccc3ccccc32)c1)c1ccccc1 (racemic)
- max activation [1]: 1.5

Compound: O=C(O)CC(CC(=O)c1cccc(Cl)c1)c1ccccc1 (racemic)
- max activation [1]: 2.5

Compound: O=C(O)/C=C(/CCc1ccc(Cl)cc1)c1ccccc1
- Activity [2]: 74%
- Activity [3]: inactive
- Activity [4]: inactive
- Activity [5]: inactive
- Activity [6]: inactive
- Activity [7]: inactive
- Activity [8]: 84%
- Activity [9]: inactive
- Activity [10]: inactive
- Activity [11]: inactive
- Activity [12]: inactive
- Activity [13]: inactive

Compound: O=C(CC(c1ccc(Cl)cc1)C(C(=O)O)C(=O)O)c1ccc(I)cc1 (racemic)
- max activation [1]: 3.8

Compound: O=C(O)CC(CC(=O)c1ccc2ccccc2c1)c1ccccc1 (racemic)
- max activation [1]: 2.5

Compound: O=C(CC(c1cc(-c2ccccc2)cs1)C(C(=O)O)C(=O)O)c1ccc(C(F)(F)F)cc1 (racemic)
- max activation [1]: inactive

Compound: O=C(O)CC(CC(=O)c1ccc(C(F)(F)F)cc1)c1ccc(Cl)cc1 (racemic)
- max activation [1]: inactive

Compound: O=C(O)CC(CC(=O)c1ccc(I)cc1)c1ccc(Cl)cc1 (racemic)
- max activation [1]: 2.5

Compound: O=C(CC(c1ccc2ccccc2c1)C(C(=O)O)C(=O)O)c1ccc2ccccc2c1 (racemic)
- max activation [1]: 4.8

Compound: O=C(CC(c1ccccc1)C(C(=O)O)C(=O)O)c1ccc(C(F)(F)F)cc1 (racemic)
- Activity [2]: 80%
- Activity [3]: inactive
- Activity [4]: inactive
- EC50 [14]: 85.8 µM
- ΔTm [15]: 3.9 °C
- Activity [16]: 67.6 µM
- Activity [17]: 140%
- Activity [18]: inactive
- Activity [5]: inactive
- Activity [6]: inactive
- Activity [7]: inactive
- Activity [8]: 46%
- Activity [19]: inactive
- Activity [9]: 82%
- Activity [10]: inactive
- Activity [11]: inactive
- Drug uptake (L6): Not Active
- Activity [20]: inactive
- max activation [1]: 5.5
- Activity [12]: inactive
- Activity [13]: inactive

Compound: O=C(O)CC(CC(=O)c1ccc(Cl)cc1)c1ccccc1 (racemic)
- max activation [1]: 3

Compound: O=C(CC(c1ccc(Cl)cc1)C(C(=O)O)C(=O)O)c1ccc(Br)cc1 (racemic)
- max activation [1]: 3

Compound: COc1ccc2cc(C(=O)CC(c3ccccc3)C(C(=O)O)C(=O)O)ccc2c1 (racemic)
- max activation [1]: 3.6

Compound: O=C(C[C@H](c1ccccc1)C(C(=O)O)C(=O)O)c1ccc(C(F)(F)F)cc1
- max activation [1]: 5.5

Compound: O=C(CC(c1ccc2ccccc2c1)C(C(=O)O)C(=O)O)c1ccc(I)cc1 (racemic)
- EC50 [14]: 13 µM
- ΔTm [15]: 2.4 °C
- Activity [16]: 18.9 µM
- max activation [1]: 3.6

Compound: O=C(CC(c1ccccc1)C(C(=O)O)C(=O)O)c1c[nH]c2ccccc12 (racemic)
- max activation [1]: 3

Compound: O=C(O)CC(CC(=O)c1ccc2ccccc2c1)c1ccc2ccccc2c1 (racemic)
- max activation [1]: 3.4

Compound: O=C(CC(c1ccc(Cl)cc1)C(C(=O)O)C(=O)O)c1ccc(C(F)(F)F)cc1 (racemic)
- max activation [1]: 3.5

Compound: O=C(O)CC(CC(=O)c1ccc(Br)cc1)c1ccccc1 (racemic)
- max activation [1]: 2

Compound: CCc1ccc(C(=O)CC(c2ccccc2)C(C(=O)O)C(=O)O)cc1 (racemic)
- max activation [1]: 5

Compound: O=C(CC(c1ccccc1)C(C(=O)O)C(=O)O)c1ccc2ccccc2c1 (racemic)
- max activation [1]: 4

Compound: O=C(O)CC(CC(=O)c1ccc2cc(O)ccc2c1)c1ccccc1 (racemic)
- max activation [1]: 3

Compound: O=C(CC(c1ccc(Cl)cc1)C(C(=O)O)C(=O)O)c1ccc(Cl)cc1 (racemic)
- max activation [1]: 2

Compound: O=C(CC(c1ccccc1)C(C(=O)O)C(=O)O)c1ccc(Oc2ccccc2)cc1 (racemic)
- max activation [1]: 7

Compound: O=C(CC(c1ccccc1)C(C(=O)O)C(=O)O)c1ccc(Br)cc1 (racemic)
- max activation [1]: 3.7

Compound: O=C(CC(c1ccccc1)C(C(=O)O)C(=O)O)c1ccc(Cl)cc1 (racemic)
- Activity [2]: inactive
- Activity [3]: inactive
- Activity [4]: inactive
- Activity [17]: 160%
- Activity [18]: inactive
- Activity [5]: inactive
- Activity [6]: inactive
- Activity [7]: inactive
- Activity [8]: 47%
- Activity [19]: inactive
- Activity [9]: 84%
- Activity [10]: inactive
- Activity [11]: inactive
- Activity [20]: inactive
- max activation [1]: 4
- Activity [12]: inactive
- Activity [13]: inactive

Compound: O=C(C[C@@H](c1ccccc1)C(C(=O)O)C(=O)O)c1ccc(C(F)(F)F)cc1
- max activation [1]: 2

Compound: O=C(CC(c1ccccc1)C(C(=O)O)C(=O)O)c1cccc(Cl)c1 (racemic)
- max activation [1]: 2.6

Compound: O=C(O)CC(CC(=O)c1ccc(C(F)(F)F)cc1)c1ccccc1 (racemic)
- max activation [1]: 4

Compound: H-REPRILSEEEQEMFRDFDYIADWC-OH
- EC50 [14]: 14.2 µM
- ΔTm [15]: 7.3 °C
- Activity [16]: 3.1 µM
- Kd [21]: 0.043 µM
- max activation [1]: 3.4

Compound: O=C(CC(c1ccccc1)C(C(=O)O)C(=O)O)c1ccc(I)cc1 (racemic)
- EC50 [14]: 60 µM
- ΔTm [15]: 5.2 °C
- Activity [16]: 30.9 µM
- max activation [1]: 4

Compound: CCc1ccc(C(=O)CC(c2ccc(Cl)cc2)C(C(=O)O)C(=O)O)cc1 (racemic)
- max activation [1]: 3

Compound: O=C(O)CC(CC(=O)c1ccc(I)cc1)c1ccccc1 (racemic)
- max activation [1]: 4

Compound: O=C(O)CC(CC(=O)c1ccc(Oc2ccccc2)cc1)c1ccccc1 (racemic)
- max activation [1]: 2.8

Compound: O=C(CC(c1ccccc1)C(C(=O)O)C(=O)O)c1ccc2c(ccc3ccccc32)c1 (racemic)
- max activation [1]: 3.7

Compound: O=C(CC(c1ccccc1)C(C(=O)O)C(=O)O)c1ccc2c(c1)[nH]c1ccccc12 (racemic)
- EC50 [14]: 30.2 µM
- ΔTm [15]: 4.9 °C
- Activity [16]: 18.2 µM
- max activation [1]: 3.6
